Results published in paper PMC5343109 (Acta Pharmaceutica Sinica. B, 2016).
Values joined by “and” are separate entries in the source; they are usually repeats but may differ in a detail not shown here. Identical values can stand only once. Marks after values point to notes of the source that are not given here.

Experiments:
[1] = DPPH free radical scavenging antioxidant assay; settings: 517 nm, 1 mmol/L concentration
[2] = biological target: p38α MAPK (Homo sapiens, UniProt Q16539); assay: p38α MAPK assay; type: biochemical
[3] = tested on: carrageenan-induced rat paw edema; assay: carrageenan-induced rat paw edema anti-inflammatory activity; type: in vivo, albino rats of Wistar strain; settings: for inhibition in vivo at 10 mg/kg: Rattus norvegicus, po, 4 h, read-out: Inhibition (anti-inflammatory activity), rat, oral dose 10 mg/kg body weight, after 4h; for Inhibition (anti-inflammatory activity) / Increase in paw edema / Activity relative to diclofenac sodium: rat; for Inhibition (anti-inflammatory activity) / Increase in paw edema: oral dose 10 mg/kg body weight; for Inhibition (anti-inflammatory activity): after 4h, 10 mg/kg; for Increase in paw edema: mean±SEM, n=6; for Activity relative to diclofenac sodium: oral dose 10 mg/kg, diclofenac sodium = 100
Method in brief: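 Wistar rats of either sex, 180–200 g, kept at 25 ± 2 °C, 50 ± 5% relative humidity and a 12 h light/dark cycle, with free food and water until testing. Paw edema after carrageenan was measured by digital plethysmometer. Six animals per group. Groups were compared by Student's t-test, with P < 0.05 taken as significant.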

[4] = tested on: gastric mucosa (ulcerogenic potential); assay: ulcerogenic test; type: in vivo; settings: rats, oral dose of 30 mg/kg, mean±SEM, n=6
[5] = tested on: gastric mucosal tissue; assay: lipid peroxidation in the gastric mucosa; type: in vivo; settings: rats, mean±SEM
[6] = tested on: TNF-α; assay: LPS-induced TNF-α production inhibition in mice; type: in vivo, mice (BALB/c); settings: for TNF-α inhibition: LPS-induced TNF-α production in mice, plasma ELISA, mean±SEM, n=6; for ID50: LPS-induced TNF-α release in mice

Sequence of p38α MAPK (Q16539 whole entry): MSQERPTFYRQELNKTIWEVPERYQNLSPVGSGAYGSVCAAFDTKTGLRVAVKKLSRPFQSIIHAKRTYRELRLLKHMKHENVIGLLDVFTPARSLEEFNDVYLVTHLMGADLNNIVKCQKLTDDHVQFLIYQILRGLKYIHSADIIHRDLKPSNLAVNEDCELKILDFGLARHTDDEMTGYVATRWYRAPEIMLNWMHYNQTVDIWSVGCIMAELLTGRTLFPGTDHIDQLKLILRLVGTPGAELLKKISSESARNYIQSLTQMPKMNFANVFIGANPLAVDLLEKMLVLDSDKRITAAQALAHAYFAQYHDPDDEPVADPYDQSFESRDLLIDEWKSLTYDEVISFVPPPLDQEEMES

Compound | percentage antioxidant activity [1] | IC50 [2] | inhibition in vivo at 10 mg/kg [3] | Inhibition (anti-inflammatory activity) [3] | Increase in paw edema [3] | Activity relative to diclofenac sodium [3] | Severity index [4] | Lipid peroxidation ([5]; n=6) | TNF-α inhibition [6] | ID50 [6] | Lipid peroxidation ([5]; n=6, listed as diclofenac sodium)
COc1ccc(O)c(C(C)(C)C)c1 [BHA, butylated hydroxy anisole, reference compound] | 71.53% |  |  |  |  |  |  |  |  |  | 
NC(=O)Nc1ccc(-c2cc(-c3ccc(OCc4ccccc4)cc3)n(-c3ccccc3Cl)n2)cc1 [Compound 3a, 1-[4-[5-(4-(Benzyloxy)phenyl)-1-(2-chlorophenyl)-1H-pyrazol-3-yl]phenyl]urea] |  | 39 ± 40 nM | 76.2% | 76.19 ^b % | 0.40 ± 0.08 mL | 93.23 | 0.67±0.25 ^b | 5.47±0.44 ^b nmol MDA/100 mg tissue | 60.87±2.65 ^b % | 19.98 mg/kg | 
NC(=O)Nc1ccc(-c2cc(-c3ccc(OCc4ccccc4)cc3)n(-c3cccc(Cl)c3)n2)cc1 [Compound 3b, 1-[4-[5-(4-(Benzyloxy)phenyl)-1-(3-chlorophenyl)-1H-pyrazol-3-yl]phenyl]urea] |  |  | 78.1% | 78.06 ^b % | 0.37 ± 0.20 mL | 95.52 |  | 5.19±0.48 ^b nmol MDA/100 mg tissue | 62.45±0.07 ^b % | 11.32 mg/kg and 11.32 ^b mg/kg | 
NC(=O)Nc1ccc(-c2cc(-c3ccc(OCc4ccccc4)cc3)n(-c3ccc(Cl)cc3)n2)cc1 [Compound 3c, 1-[4-[5-(4-(Benzyloxy)phenyl)-1-(4-chlorophenyl)-1H-pyrazol-3-yl]phenyl]urea] | 75.06% |  | 80.9% | 80.93 ^b % | 0.32 ± 0.06 mL | 99.03 |  | 5.12±0.55 ^b nmol MDA/100 mg tissue | 62.56±0.24% | 9.67 mg/kg and 9.67 ^b mg/kg | 
NC(=O)Nc1ccc(-c2cc(-c3ccc(OCc4ccccc4)cc3)n(-c3ccc(Cl)c(Cl)c3)n2)cc1 [Compound 3d, 1-[4-[5-(4-(Benzyloxy)phenyl)-1-(3,4-dichlorophenyl)-1H-pyrazol-3-yl]phenyl]urea] |  | 79 nM | 62.2% |  | 0.64 ± 0.05 mL | 76.17 | 1.08±0.37 ^b |  | 52.60±2.16% |  | 
NC(=O)Nc1ccc(-c2cc(-c3ccc(OCc4ccccc4)cc3)n(-c3ccc(F)cc3)n2)cc1 [Compound 3e, 1-[4-[5-(4-(benzyloxy)phenyl)-1-(4-fluorophenyl)-1H-pyrazol-3-yl]phenyl]urea] |  | 48 ± 10 nM | 72.3% |  | 0.47 ± 0.16 mL | 88.50 | 0.83±0.22 | 6.08±0.15 nmol MDA/100 mg tissue | 57.34±3.05% |  | 
NC(=O)Nc1ccc(-c2cc(-c3ccc(OCc4ccccc4)cc3)n(-c3ccc(F)c(Cl)c3)n2)cc1 [Compound 3f, 1-[4-[5-(4-(Benzyloxy)phenyl)-1-(3-chloro-4-fluorophenyl)-1H-pyrazol-3-yl]phenyl] urea] |  | 110 ± 170 nM |  |  |  |  |  |  |  |  | 
NC(=O)Nc1ccc(-c2cc(-c3ccc(OCc4ccccc4)cc3)n(-c3ccc(Br)cc3)n2)cc1 [Compound 3g, 1-[4-[5-(4-(Benzyloxy)phenyl)-1-(4-bromophenyl)-1H-pyrazol-3-yl]phenyl]urea] |  |  | 74% | 74.01 ^b % | 0.44 ± 0.06 mL | 90.56 | 0.75±0.27 | 6.02±0.17 ^a nmol MDA/100 mg tissue | 58.13±0.28% |  | 
NC(=O)Nc1ccc(-c2cc(-c3ccc(OCc4ccccc4)cc3)n(-c3ccc([N+](=O)[O-])cc3)n2)cc1 [Compound 3h, 1-[4-[5-(4-(Benzyloxy)phenyl)-1-(4-nitrophenyl)-1H-pyrazol-3-yl]phenyl]urea] |  | 67 nM | 68.4% |  | 0.53 ± 0.12 mL | 83.67 | 0.91±0.20 |  | 52.76±2.08% |  | 
NC(=O)Nc1ccc(-c2cc(-c3ccc(OCc4ccccc4)cc3)n(-c3ccc([N+](=O)[O-])cc3[N+](=O)[O-])n2)cc1 [Compound 3i, 1-[4-[5-(4-(Benzyloxy)phenyl)-1-(2,4-dinitrophenyl)-1H-pyrazol-3-yl]phenyl]urea] |  | 112 ± 40 nM |  |  |  |  |  |  |  |  | 
Cc1ccccc1-n1nc(-c2ccc(NC(N)=O)cc2)cc1-c1ccc(OCc2ccccc2)cc1 [Compound 3j, 1-[4-[5-(4-(Benzyloxy)phenyl)-1-(2-methylphenyl)-1H-pyrazol-3-yl]phenyl]urea] | did not exhibit any significant antioxidant activity | 123 nM |  |  |  |  |  |  |  |  | 
Cc1cccc(-n2nc(-c3ccc(NC(N)=O)cc3)cc2-c2ccc(OCc3ccccc3)cc2)c1 [Compound 3k, 1-[4-[5-(4-(Benzyloxy)phenyl)-1-(3-methylphenyl)-1H-pyrazol-3-yl]phenyl]urea] |  | 210 ± 110 nM |  |  |  |  |  |  |  |  | 
Cc1ccc(-n2nc(-c3ccc(NC(N)=O)cc3)cc2-c2ccc(OCc3ccccc3)cc2)cc1 [Compound 3l, 1-[4-[5-(4-(Benzyloxy)phenyl)-1-(4-methylphenyl)-1H-pyrazol-3-yl]phenyl]urea] |  | 169 ± 70 nM |  |  |  |  |  |  |  |  | 
Cc1cccc(C)c1-n1nc(-c2ccc(NC(N)=O)cc2)cc1-c1ccc(OCc2ccccc2)cc1 [Compound 3m, 1-[4-[5-(4-(Benzyloxy)phenyl)-1-(2,6-dimethylphenyl)-1H-pyrazol-3-yl]phenyl]urea] |  | 270 nM |  |  |  |  |  |  |  |  | 
COc1ccccc1-n1nc(-c2ccc(NC(N)=O)cc2)cc1-c1ccc(OCc2ccccc2)cc1 [Compound 3n, 1-[4-[5-(4-(Benzyloxy)phenyl)-1-(2-methoxyphenyl)-1H-pyrazol-3-yl]phenyl]urea] | did not exhibit any significant antioxidant activity | 206 ± 370 nM |  |  |  |  |  |  |  |  | 
COc1ccc(-n2nc(-c3ccc(NC(N)=O)cc3)cc2-c2ccc(OCc3ccccc3)cc2)cc1 [Compound 3o, 1-[4-[5-(4-(Benzyloxy)phenyl)-1-(4-methoxyphenyl)-1H-pyrazol-3-yl]phenyl]urea] | did not exhibit any significant antioxidant activity | 170 nM |  |  |  |  |  |  |  |  | 
O=C(O)Cc1ccccc1Nc1c(Cl)cccc1Cl [Diclofenac sodium, diclofenac sodium, reference compound] |  |  | 81.6% |  | 0.31 ± 0.13 mL | 100 | 1.83±0.27 | 6.52±0.42 nmol MDA/100 mg tissue |  |  | 6.52 ± 0.42 nmol MDA/100 mg tissue
C[S+]([O-])c1ccc(-c2nc(-c3ccncc3)c(-c3ccc(F)cc3)[nH]2)cc1 (stereo not shown) [SB 203580, reference compound] |  |  |  |  |  |  |  |  | 52.11±1.08 ^b % | 28.40 mg/kg and 28.40 ^b mg/kg | 
